Results as given in ChEMBL document CHEMBL1139007 (J Med Chem, 2006).
pIC50: −log10 of the molar value.

Tests used:
[1] = target: T1, C-C chemokine receptor type 5 (Homo sapiens, UniProt P51681); test: Displacement of [125I]RANTES from CCR5 expressed in CHO cells; type: cell-based
Target sequence in this assay (P51681 whole entry): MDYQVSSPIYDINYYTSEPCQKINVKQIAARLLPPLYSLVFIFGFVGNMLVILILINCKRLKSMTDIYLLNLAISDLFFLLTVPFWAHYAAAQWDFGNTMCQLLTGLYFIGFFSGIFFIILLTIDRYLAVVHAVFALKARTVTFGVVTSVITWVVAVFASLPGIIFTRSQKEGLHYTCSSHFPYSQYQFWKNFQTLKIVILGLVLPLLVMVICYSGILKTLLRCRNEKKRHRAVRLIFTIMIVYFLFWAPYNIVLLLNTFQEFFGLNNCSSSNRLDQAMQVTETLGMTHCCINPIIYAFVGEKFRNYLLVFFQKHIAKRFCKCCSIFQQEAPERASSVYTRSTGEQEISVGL

[2] = target: T1, C-C chemokine receptor type 5; test: Inhibition of replication of R5 HIV1 Ba-L in MOLT4/CCR5 cells; type: functional, cell-based; settings: Human immunodeficiency virus 1, MOLT-4
Target sequence in this assay (P51681 whole entry, looked up): as the sequence (P51681 whole entry) above

[3] = target: T1, C-C chemokine receptor type 5; settings: Human immunodeficiency virus 1; Ba-L; MOLT-4; 5 nM
Target sequence in this assay (P51681 whole entry, looked up): as the sequence (P51681 whole entry) above

[4] = test system: Human immunodeficiency virus 1; test: Inhibition of replication of R5 HIV1 HTN in PMBC; type: functional, organism-based; settings: Human immunodeficiency virus 1, HTN
How it was run: (§1)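 PHA-stimulated PBMCs infected with clinical isolate (11-55 ng p24 per 4 × 10⁶ cells) for 4 h, washed to remove unadsorbed virus, then seeded at 2 × 10⁵ cells/well with a range of compound concentrations. On day 4 cells were split 1:2 into medium with the same compound level. IC50/IC90 for inhibition of replication; triplicate, repeated 3 or 4 times with PBMCs from different donors; means reported.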

[5] = Cmax in Beagle dog plasma at 3 mg/kg, po; type: ADME, organism-based, Canis lupus familiaris; design: dose 3 mg/kg, route oral
[6] = Tmax in Beagle dog plasma at 3 mg/kg, po; type: ADME, organism-based, Canis lupus familiaris; design: dose 3 mg/kg, route oral
[7] = Plasma concentration in cynomolgus monkey after 5 min at 1 mg/kg, iv; type: ADME, organism-based, Macaca fascicularis; design: dose 1 mg/kg, route intravenous
How it was run: (§2)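 Blood was drawn at set times (rat tail vein, dog cephalic vein, monkey femoral vein) and spun to plasma. Plasma was run on C8 HPLC, 1-min fractions counted by liquid scintillation.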

[8] = Bioavailability in Sprague-Dawley rat at 3 mg/kg, po; type: ADME, organism-based; settings: in vivo
[9] = Cmax in Sprague-Dawley rat plasma at 3 mg/kg, po; type: ADME, organism-based; design: dose 3 mg/kg, route oral
[10] = target: T2, C-C chemokine receptor type 3 (Homo sapiens, UniProt P51677); test: Displacement of [125I]eotaxin from CCR3 expressed in CHO cells; type: cell-based
T2 sequence (P51677 whole entry): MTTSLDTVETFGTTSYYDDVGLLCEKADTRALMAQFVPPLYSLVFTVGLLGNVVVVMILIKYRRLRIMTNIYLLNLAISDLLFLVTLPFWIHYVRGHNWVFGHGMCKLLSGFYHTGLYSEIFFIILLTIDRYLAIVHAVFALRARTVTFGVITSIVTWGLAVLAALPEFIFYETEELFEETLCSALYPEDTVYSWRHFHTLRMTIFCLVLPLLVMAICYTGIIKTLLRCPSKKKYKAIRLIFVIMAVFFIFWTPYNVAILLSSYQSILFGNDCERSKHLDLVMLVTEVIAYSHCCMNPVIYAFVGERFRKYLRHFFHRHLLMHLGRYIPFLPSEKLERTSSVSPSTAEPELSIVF
How it was run: (§3)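 CHO cells stably expressing the named chemokine receptor were incubated with the [125I]-labelled ligand (RANTES for CCR5 and CCR1, eotaxin for CCR3, TARC for CCR4) and varying compound concentrations. IC50 for inhibition of ligand binding is the mean of triplicate measurements.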

[11] = AUC (0-24h) in Beagle dog at 3 mg/kg, po; type: ADME, organism-based, Canis lupus familiaris; design: time < 24 hr, dose 3 mg/kg, route oral; settings: plasma
[12] = test system: Human immunodeficiency virus 1; test: Inhibition of replication of R5 HIV1 HKW in PMBC; type: functional, organism-based; settings: Human immunodeficiency virus 1, HKW; how it was run: as §1
[13] = test system: Human immunodeficiency virus 1; test: Inhibition of replication of R5 HIV1 KK in PMBC; type: functional, organism-based; settings: Human immunodeficiency virus 1, KK; how it was run: as §1
[14] = Half life in Sprague-Dawley rat plasma at 1 mg/kg, iv; type: ADME, organism-based; design: dose 1 mg/kg, route intravenous; how it was run: as §2
[15] = target: T3, C-C chemokine receptor type 4 (Homo sapiens, UniProt P51679); test: Displacement of [125I]TARC from CCR4 expressed in CHO cells; type: cell-based; how it was run: as §3
T3 sequence (P51679 whole entry): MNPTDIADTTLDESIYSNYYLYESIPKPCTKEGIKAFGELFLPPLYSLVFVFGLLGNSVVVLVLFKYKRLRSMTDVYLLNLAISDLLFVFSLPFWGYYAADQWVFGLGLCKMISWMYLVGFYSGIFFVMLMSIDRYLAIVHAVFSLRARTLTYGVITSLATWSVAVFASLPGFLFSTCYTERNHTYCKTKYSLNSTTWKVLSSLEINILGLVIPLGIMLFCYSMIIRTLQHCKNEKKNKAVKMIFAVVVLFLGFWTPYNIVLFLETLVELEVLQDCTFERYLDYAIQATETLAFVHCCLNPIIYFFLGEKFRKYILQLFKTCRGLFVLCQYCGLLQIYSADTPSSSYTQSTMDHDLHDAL

[16] = Cmax in cynomolgus monkey plasma at 3 mg/kg, po; type: ADME, organism-based, Macaca fascicularis; design: dose 3 mg/kg, route oral
[17] = test system: Human immunodeficiency virus 1; test: Inhibition of replication of R5 HIV1 HNK in PMBC; type: functional, organism-based; settings: Human immunodeficiency virus 1, HNK; how it was run: as §1
[18] = AUC (0-24h) in Sprague-Dawley rat at 3 mg/kg, po; type: ADME, organism-based; design: time < 24 hr, dose 3 mg/kg, route oral; settings: plasma
[19] = Half life in cynomolgus monkey plasma at 1 mg/kg, iv; type: ADME, organism-based, Macaca fascicularis; design: dose 1 mg/kg, route intravenous; how it was run: as §2
[20] = AUC (0-24h) in cynomolgus monkey at 3 mg/kg, po; type: ADME, organism-based, Macaca fascicularis; design: time < 24 hr, dose 3 mg/kg, route oral; settings: plasma
[21] = test system: Human immunodeficiency virus 1; test: Inhibition of replication of R5 HIV1 HHA in PMBC; type: functional, organism-based; settings: Human immunodeficiency virus 1, HHA; how it was run: as §1
[22] = Tmax in Sprague-Dawley rat plasma at 3 mg/kg, po; type: ADME, organism-based; design: dose 3 mg/kg, route oral
[23] = target: T4, C-C chemokine receptor type 1 (Homo sapiens, UniProt P32246); test: Displacement of [125I]RANTES from CCR1 expressed in CHO cells; type: cell-based; how it was run: as §3
T4 sequence (P32246 whole entry): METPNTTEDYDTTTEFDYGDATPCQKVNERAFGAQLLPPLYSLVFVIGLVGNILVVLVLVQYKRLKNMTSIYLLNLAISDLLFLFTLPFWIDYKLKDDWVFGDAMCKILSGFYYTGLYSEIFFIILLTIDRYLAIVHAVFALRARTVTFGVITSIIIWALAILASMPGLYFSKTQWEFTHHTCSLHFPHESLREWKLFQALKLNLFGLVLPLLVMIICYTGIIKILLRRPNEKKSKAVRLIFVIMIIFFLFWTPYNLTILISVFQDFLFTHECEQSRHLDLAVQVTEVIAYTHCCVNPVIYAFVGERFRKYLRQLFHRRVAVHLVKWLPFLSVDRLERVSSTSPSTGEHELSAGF

[24] = AUC (0-24h) in Sprague-Dawley rat at 1 mg/kg, iv; type: ADME, organism-based; design: time < 24 hr, dose 1 mg/kg, route intravenous; settings: plasma; how it was run: as §2
[25] = Half life in Beagle dog plasma at 1 mg/kg, iv; type: ADME, organism-based, Canis lupus familiaris; design: dose 1 mg/kg, route intravenous; how it was run: as §2
[26] = Bioavailability in cynomolgus monkey at 3 mg/kg, po; type: ADME, organism-based, Macaca fascicularis; settings: in vivo
[27] = test system: Human immunodeficiency virus 1; test: Inhibition of replication of R5 HIV1 CTV in PMBC; type: functional, organism-based; settings: Human immunodeficiency virus 1, CTV; how it was run: as §1
[28] = Tmax in cynomolgus monkey plasma at 3 mg/kg, po; type: ADME, organism-based, Macaca fascicularis; design: dose 3 mg/kg, route oral
[29] = target: T5, C-C chemokine receptor type 7 (Homo sapiens, UniProt P32248); test: Displacement of [125I]MIP-3beta from CCR7 expressed in CHO cells; type: cell-based
T5 sequence (P32248 whole entry): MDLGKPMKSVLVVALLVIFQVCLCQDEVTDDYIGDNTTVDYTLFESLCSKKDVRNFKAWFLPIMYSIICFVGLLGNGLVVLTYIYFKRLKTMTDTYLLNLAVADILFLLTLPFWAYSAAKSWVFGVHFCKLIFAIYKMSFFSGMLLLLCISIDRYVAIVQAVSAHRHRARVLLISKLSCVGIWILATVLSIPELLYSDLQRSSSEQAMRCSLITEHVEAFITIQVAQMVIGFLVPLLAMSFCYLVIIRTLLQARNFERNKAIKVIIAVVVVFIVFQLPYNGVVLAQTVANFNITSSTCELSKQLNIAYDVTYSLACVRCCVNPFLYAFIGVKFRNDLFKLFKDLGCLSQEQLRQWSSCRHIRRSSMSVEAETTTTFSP
How it was run: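 CHO cells stably expressing CCR7, run in the same way as the CCR5 binding assay. Binding of [¹²⁵I]-MIP-3β was measured across a range of test compound concentrations. IC50 is the concentration that inhibits ligand binding by 50%, reported as the mean of triplicate measurements.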

[30] = AUC (0-24h) in cynomolgus monkey at 1 mg/kg, iv; type: ADME, organism-based, Macaca fascicularis; design: time < 24 hr, dose 1 mg/kg, route intravenous; settings: plasma; how it was run: as §2
[31] = AUC (0-24h) in Beagle dog at 1 mg/kg, iv; type: ADME, organism-based, Canis lupus familiaris; design: time < 24 hr, dose 1 mg/kg, route intravenous; settings: plasma; how it was run: as §2
[32] = Plasma concentration in Beagle dog after 5 min at 1 mg/kg, iv; type: ADME, organism-based, Canis lupus familiaris; design: dose 1 mg/kg, route intravenous; how it was run: as §2
[33] = Bioavailability in Beagle dog at 3 mg/kg, po; type: ADME, organism-based, Canis lupus familiaris; settings: in vivo
[34] = Plasma concentration in Sprague-Dawley rat after 5 min at 1 mg/kg, iv; type: ADME, organism-based; design: dose 1 mg/kg, route intravenous; how it was run: as §2

CCCCOCCOc1ccc(-c2ccc3c(c2)C=C(C(=O)Nc2ccc([S+]([O-])Cc4cncn4CCC)cc2)CCN3CC(C)C)cc1 (configuration not stated)
pIC50 [1]: 8.72
IC90 [2]: 860 nM

CCCCOCCOc1ccc(-c2ccc3c(c2)/C=C(/C(=O)Nc2ccc([S@@+]([O-])Cc4cncn4CCC)cc2)CCCCCN3CC(C)C)cc1
pIC50 [1]: 7.17

CCCCOCCOc1ccc(-c2ccc3c(c2)/C=C(/C(=O)Nc2ccc([S@@+]([O-])Cc4cncn4CCC)cc2)CCCN3CCC)cc1
pIC50 [1]: 8.77
inhibition [3]: 72%

CCCCOCCOc1ccc(-c2ccc3c(c2)/C=C(/C(=O)Nc2ccc([S@@+]([O-])Cc4nncn4CCC)cc2)CCCN3CC(C)C)cc1
pIC50 [1]: 8.62
IC90 [2]: 10 nM

CCCCOCCOc1ccc(-c2ccc3c(c2)/C=C(/C(=O)Nc2ccc([S@@+]([O-])Cc4cncn4CCC)cc2)CCCN3Cc2cnn(C)c2)cc1
pIC50 [1]: 8.77
IC90 [2]: 11 nM

CCCCOCCOc1ccc(-c2ccc3c(c2)/C=C(/C(=O)Nc2ccc([S@@+]([O-])Cc4nncn4CCC)cc2)CCCN3CCC)cc1
pIC50 [1]: 8.66

CCCCOCCOc1ccc(-c2ccc3c(c2)/C=C(/C(=O)Nc2ccc([S@@+]([O-])Cc4cncn4CCC)cc2)CCCCN3CC(C)C)cc1
pIC50 [1]: 8.17
IC90 [2]: 19 nM

CCCCOCCOc1ccc(-c2ccc3c(c2)/C=C(/C(=O)Nc2ccc([S@@+]([O-])Cc4cncn4CCC)cc2)CCCCCN3CCC)cc1
pIC50 [1]: 7.60

CCCCOCCOc1ccc(-c2ccc3c(c2)/C=C(/C(=O)Nc2ccc([S@@+]([O-])Cc4cncn4CCC)cc2)CCCCN3CCC)cc1
pIC50 [1]: 8.33

CCCCOCCOc1ccc(-c2ccc3c(c2)/C=C(/C(=O)Nc2ccc([S@@+]([O-])Cc4cncn4CCC)cc2)CCCN3CC(C)C)cc1.CS(=O)(=O)O [CENICRIVIROC MESYLATE]
pIC50 [4]: 10.05
IC90 [4]: 0.32 nM
Cmax [5]: 570 ng/mL
Tmax [6]: 2.7 h
concentration at 5 min [7]: 3110 ng/mL
bioavailability [8]: 10.2%
Cmax [9]: 485 ng/mL
pIC50 [10]: 5.62
AUC(0-t) at 24 h [11]: 6010 ng·h/mL
pIC50 [12]: 10.31
IC90 [12]: 0.16 nM
pIC50 [13]: 10.37
IC90 [13]: 0.19 nM
half-life [14]: 4.85 h
pIC50 [15]: 5.96
Cmax [16]: 116 ng/mL
pIC50 [17]: 10.06
IC90 [17]: 0.36 nM
AUC(0-t) at 24 h [18]: 2320 ng·h/mL
half-life [19]: 6.09 h
AUC(0-t) at 24 h [20]: 670 ng·h/mL
pIC50 [21]: 10.62
IC90 [21]: 0.13 nM
Tmax [22]: 1.3 h
pIC50 [23]: < 5.00
AUC(0-t) at 24 h [24]: 7610 ng·h/mL
half-life [25]: 5.04 h
bioavailability [26]: 15.6%
pIC50 [27]: 10.15
IC90 [27]: 0.31 nM
Tmax [28]: 2 h
pIC50 [29]: < 5.00
AUC(0-t) at 24 h [30]: 1450 ng·h/mL
IC90 [2]: 0.81 nM
AUC(0-t) at 24 h [31]: 2310 ng·h/mL
concentration at 5 min [32]: 2320 ng/mL
bioavailability [33]: 88.5%
concentration at 5 min [34]: 8020 ng/mL
